The text below walks through data of ChEMBL document CHEMBL1133680, “Benzo[c]quinolizin-3-ones: a novel class of potent and selective nonsteroidal inhibitors of human steroid 5alpha-reductase 1” (J Med Chem, 2000).

The structures appear in SMILES notation.

The target in assay [1] is T1, 3-oxo-5-alpha-steroid 4-dehydrogenase 1 (Homo sapiens, UniProt P18405).
T1 sequence (P18405 whole entry): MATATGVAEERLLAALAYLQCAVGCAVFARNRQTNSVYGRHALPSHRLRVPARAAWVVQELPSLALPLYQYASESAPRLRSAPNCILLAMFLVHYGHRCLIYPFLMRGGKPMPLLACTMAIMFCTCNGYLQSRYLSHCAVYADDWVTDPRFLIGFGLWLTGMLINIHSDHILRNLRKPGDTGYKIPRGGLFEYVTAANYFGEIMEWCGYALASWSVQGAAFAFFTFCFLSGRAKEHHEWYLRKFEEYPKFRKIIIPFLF
The assay can be described thus: Inhibition of recombinant steroid 5-alpha-reductase type I expressed in CHO cells. It counts as cell-based.

Assay [2] deals with T1, 3-oxo-5-alpha-steroid 4-dehydrogenase 1. The assay is described as follows: Inhibition of recombinant Steroid 5-alpha-reductase type I expressed in CHO cells. The class given is cell-based.
Assay [3] has the same target. The assay is described as follows: Inhibition constant against recombinant Steroid 5-alpha-reductase type I expressed in CHO cells. The class given is cell-based.
Assay [4] addresses T2, 3-oxo-5-alpha-steroid 4-dehydrogenase 2 (Homo sapiens) (UniProt P31213).
T2 sequence (whole entry): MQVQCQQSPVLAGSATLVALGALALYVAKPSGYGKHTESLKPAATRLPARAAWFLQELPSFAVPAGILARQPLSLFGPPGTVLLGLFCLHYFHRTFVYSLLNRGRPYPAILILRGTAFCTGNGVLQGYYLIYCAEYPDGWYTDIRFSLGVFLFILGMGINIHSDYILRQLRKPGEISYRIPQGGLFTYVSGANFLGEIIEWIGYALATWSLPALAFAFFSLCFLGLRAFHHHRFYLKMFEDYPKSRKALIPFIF
The assay can be described thus: Inhibitory activity against steroid 5-alpha-reductase type 2 in human prostate homogenates at 10 uM. The class given is tissue-based. The following applies: Prostate gland. In short, it runs like this: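 Native 5αR-2 assayed in total human prostate homogenate with 50 nM testosterone, a level below the 5αR-1 Km so only type 2 is active. Percent inhibition was measured at 10 µM inhibitor.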

The target of assay [5] is T1, 3-oxo-5-alpha-steroid 4-dehydrogenase 1. The assay is described as follows: Inhibitory activity against Steroid 5-alpha-reductase type I in human scalp homogenates. It counts as tissue-based. In short, it runs like this:
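Native 5αR-1 assayed in total human scalp homogenate with testosterone at micromolar level. 10 nM finasteride was included to suppress the co-active 5αR-2, and the value is reported as IC50.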

In assay [6] the target is T3, 3-oxo-5-alpha-steroid 4-dehydrogenase 2 (Homo sapiens, UniProt P31213).
T3 sequence (P31213 whole entry): T2 sequence (whole entry)
The assay can be described thus: Inhibitory activity against steroid 5-alpha-reductase type 2 in human prostate homogenates. The class given is tissue-based, Prostate gland. In short, it runs like this: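 Native 5αR-2 in total human prostate homogenate, with 50 nM testosterone so that only type 2 is active (Km 0.2 µM vs 1.7 µM for type 1). Inhibition measured at 10 µM or as IC50. Finasteride and LY191704 used as selectivity controls.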

Assay [7] addresses T1, 3-oxo-5-alpha-steroid 4-dehydrogenase 1. The assay is described as follows: Inhibitory activity against recombinant Steroid 5-alpha-reductase type I expressed in CHO cells. It counts as cell-based.

Consider `Cc1ccc2c(c1)CCC1=CC(=O)CCN12`, for which, in assay [1], the IC50 is 376 nM.

Regarding `Cc1ccc2c(c1)CCC1C(C)C(=O)C=CN21` (configuration not stated), in assay [2], the IC50 is 312 nM.

Regarding `CC1=C2C(C)Cc3cc(Cl)ccc3N2CCC1=O` (configuration not stated), the IC50 in assay [2] was determined as 15.6 nM.

On to `CC1CC(=O)C=C2CCc3cc(Cl)ccc3N21` (configuration not stated), for which, in assay [2], the IC50 was determined as 204 nM.

Turning to `CC1Cc2cc(Cl)ccc2N2CCC(=O)C=C12` (configuration not stated), the IC50 in assay [1] was found to be 346 nM.

As for `Cc1ccc2c(c1)CCC1CC(=O)C=CN21` (configuration not stated), in assay [1], the IC50 was 176 nM.

`Cc1c2n(ccc1=O)-c1ccccc1CC2`: the IC50 in assay [2] was 1400 nM.

For the molecule `C[C@@H]1C(=O)C=CN2c3ccccc3CCC12` (some centres not stated), in assay [1], the 50% inhibitory concentration (IC50) turned out to be 2700 nM.

With `CC1=C2CCc3cc(C)ccc3N2CCC1=O`, the concentration for half-maximal inhibition (IC50) in assay [1] was determined as 20 nM; in assay [5] it was 41 nM. Besides, the inhibition constant Ki in assay [3] amounted to 5.8 nM. Further, in assay [4], the inhibition amounted to 20%.

As to `CC1=C2CC(C)c3cc(Cl)ccc3N2CCC1=O` (configuration not stated), in assay [2], the IC50 turned out to be 8.5 nM.

As to `C[C@H]1Cc2cc(Cl)ccc2N2C=CC(=O)CC12` (some centres not stated), in assay [1], the IC50 was found to be 9100 nM.

Take `Cc1ccc2c(c1)C(C)CC1=CC(=O)CCN12` (configuration not stated): in assay [2], the concentration for half-maximal inhibition (IC50) was 14.3 nM.

As for `O=C1C=CN2c3ccc(Cl)cc3CCC2C1` (configuration not stated), in assay [1], the concentration for half-maximal inhibition (IC50) was 459 nM.

Take `CC1=C2CC(C)c3cc(C)ccc3N2CCC1=O` (configuration not stated): the half-inhibitory concentration (IC50) in assay [2] was determined as 15.8 nM.

On to `CC1=C2CCc3ccccc3N2CCC1=O`, for which the concentration for half-maximal inhibition (IC50) in assay [1] came out at 185 nM.

Molecule `CC(C)(C)NC(=O)[C@H]1CC[C@H]2[C@@H]3CC[C@H]4NC(=O)C=C[C@]4(C)[C@H]3CC[C@]12C` [FINASTERIDE] returned an IC50 in assay [6] of 2.2 nM. In addition, in assay [7], the inhibitory constant (Ki) is 366 nM.

Take `C[C@@H]1CC2CC(=O)C=CN2c2ccc(Cl)cc21` (some centres not stated): the concentration for half-maximal inhibition (IC50) in assay [1] turned out to be 188 nM.

On to `CC1C(=O)C=CN2c3ccc(Cl)cc3CCC12` (configuration not stated), for which, in assay [1], the half-inhibitory concentration (IC50) was 141 nM.

As to `CC1CC2=CC(=O)CCN2c2ccc(Cl)cc21` (configuration not stated), in assay [2], the IC50 amounted to 14.4 nM.

Molecule `CN1C(=O)CC[C@@H]2c3ccc(Cl)cc3CC[C@H]21` [BEXLOSTERIDE] gave an inhibition in assay [4] of 19%. Half-maximal inhibition in assay [5] (IC50) was put at 2.3 nM.

Consider `CC1=C2CCc3cc(Cl)ccc3N2CCC1=O`, for which the IC50 in assay [1] was found to be 7.6 nM; in assay [5] it was 41 nM. For the same molecule, the inhibition constant Ki in assay [3] turned out to be 2.7 nM. The inhibition in assay [4] turned out to be 20%.

With `Cc1ccc2c(c1)CCC1[C@H](C)C(=O)C=CN21` (some centres not stated), the IC50 in assay [1] turned out to be 137 nM.

Take `CC1C(=O)C=CN2c3ccccc3CCC12` (configuration not stated): the half-maximal inhibitory concentration (IC50) in assay [2] was found to be 4300 nM.

`CC1Cc2cc(Cl)ccc2-n2ccc(=O)cc21` (configuration not stated): the IC50 in assay [2] came out at 1880 nM.

A word on the IC50: it is the concentration that gives 50% inhibition. As a reminder, the Ki is the equilibrium dissociation constant of an inhibitor or competing ligand from its target. In general, inhibition refers to the share of the control response that was lost under treatment. Low values mean a weak effect, high ones a strong effect.
